Values after ≈ are worked out from the molar mass of the structure shown. Active and inactive are the calls of the source. The rule behind the calls is not given here.
Key:
[1] = tested on: Staphylococcus aureus; experiment: Bactericidal activity against methicillin-resistant Staphylococcus aureus N315 in in vitro pharmacokinetic/pharmacodynamic model assessed as decrease in planktonic cell count at 10 mg/kg every 24 hrs measured after 48 hrs; assay type: functional, organism-based; set-up: dose 10 mg/kg
Summary of the method: (§1)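 Biofilm reactor with polystyrene coupons. Conditioning: 24 h at 37°C in TSB with 1% glucose, then 16 h continuous flow of TSB with 10% glucose (30-min residence time). […] Coupons (biofilm cells, recovered by vortex/sonication) and medium (planktonic cells) sampled 0–72 h and plated on TSA. Limit of detection 2 log10 CFU/ml, extended to 1 by filtration. Duplicate models.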

[2] = tested on: Staphylococcus aureus; experiment: fCmax in Staphylococcus aureus in in vitro pharmacokinetic/pharmacodynamic model at 10 mg/kg every 24 hrs; assay type: ADME, organism-based; set-up: dose 10 mg/kg
Summary of the method: (§2)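 Biofilm reactor with polystyrene coupons, simulating human free-drug profiles in supplemented Mueller-Hinton broth (calcium 25 μg/ml, magnesium 12.5 μg/ml) after a 40-h biofilm conditioning phase. Vancomycin was measured by fluorescence polarization immunoassay (lower limit 2 μg/ml). […] Half-life, AUC and peak were derived by the trapezoidal method.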

[3] = tested on: Staphylococcus aureus; experiment: Bactericidal activity against methicillin-resistant Staphylococcus aureus N315 planktonic cell in in vitro pharmacokinetic/pharmacodynamic model assessed as decrease in bacterial count at 10 mg/kg every 24 hrs; assay type: functional, organism-based; set-up: dose 10 mg/kg; summary of the method: as §1
[4] = AUC (0 to 24 hrs) in Staphylococcus aureus in in vitro pharmacokinetic/pharmacodynamic model at 10 mg/kg every 24 hrs; assay type: ADME, organism-based; set-up: time < 24 hr, dose 10 mg/kg; summary of the method: as §2
[5] = Half life in Staphylococcus aureus in in vitro pharmacokinetic/pharmacodynamic model at 10 mg/kg every 24 hrs; assay type: ADME, organism-based; set-up: dose 10 mg/kg; summary of the method: as §2
[6] = tested on: Staphylococcus aureus; experiment: Bactericidal activity against Staphylococcus aureus in in vitro pharmacokinetic/pharmacodynamic model assessed as decrease in biofilm bacterial count at 10 mg/kg every 24 hrs; assay type: functional
Summary of the method: (§3)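 MSSA SH1000 or MRSA N315 biofilm was conditioned for 40 h (24 h batch in 1% glucose TSB at 37°C, then 16 h flow in 10% glucose TSB) on polystyrene coupons. Simulated regimens ran 72 h in SMHB, duplicate models. Three coupons per time point (0–72 h) were saline-washed, vortexed and sonicated, and drop-plated on TSA. Reduction is log10 CFU/ml versus start; ≥3-log10 counts as bactericidal.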

[7] = tested on: Staphylococcus aureus; experiment: Antimicrobial activity against methicillin-susceptible Staphylococcus aureus SH1000 assessed as inhibition of bacterial biofilm formation by CLSI broth microdilution method; assay type: functional
[8] = tested on: Staphylococcus aureus; experiment: Bactericidal activity against methicillin-resistant Staphylococcus aureus N315 planktonic cell in in vitro pharmacokinetic/pharmacodynamic model assessed as decrease in bacterial count at 10 mg/kg every 24 hrs measured after 72 hrs; assay type: functional; summary of the method: as §1
[9] = tested on: Staphylococcus aureus; experiment: Bactericidal activity against Staphylococcus aureus in in vitro pharmacokinetic/pharmacodynamic model assessed as decrease in planktonic cell count at 10 mg/kg every 24 hrs; assay type: functional
Summary of the method: (§4)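 Planktonic cells were sampled (≈1 ml) from the flow biofilm reactor at 0, 4, 8, 24, 32, 48, 56 and 72 h during simulated regimens in SMHB, with duplicate models. Samples were serially diluted or vacuum-filtered against carryover, spiral-plated on TSA, and grown 24 h at 37°C; detection limit 1–2 log10 CFU/ml. Bactericidal means a ≥3-log10 CFU/ml fall from the starting inoculum.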

[10] = tested on: Staphylococcus aureus; experiment: Bactericidal activity against methicillin-resistant Staphylococcus aureus N315 in in vitro pharmacokinetic/pharmacodynamic model assessed as decrease in biofilm bacterial count at 10 mg/kg every 24 hrs measured after 72 hrs; assay type: functional; summary of the method: as §1
[11] = tested on: Staphylococcus aureus; experiment: Antimicrobial activity against methicillin-resistant Staphylococcus aureus N315 by CLSI broth microdilution method; assay type: functional
[12] = tested on: Staphylococcus aureus; experiment: Antimicrobial activity against methicillin-susceptible Staphylococcus aureus SH1000 by CLSI broth microdilution method; assay type: functional
[13] = Half life in Staphylococcus aureus in in vitro pharmacokinetic/pharmacodynamic model at 250 mg every 12 hrs; assay type: ADME, organism-based
[14] = AUC (0 to 24 hrs) in Staphylococcus aureus in in vitro pharmacokinetic/pharmacodynamic model at 250 mg every 12 hrs; assay type: ADME, organism-based; set-up: dose 250 mg, time < 24 hr
[15] = tested on: Staphylococcus aureus; experiment: fCmax in Staphylococcus aureus in in vitro pharmacokinetic/pharmacodynamic model at 250 mg every 12 hrs; assay type: ADME, organism-based
[16] = tested on: Staphylococcus aureus; experiment: Bactericidal activity against Staphylococcus aureus in in vitro pharmacokinetic/pharmacodynamic model assessed as decrease in biofilm bacterial count at 400 mg every 24 hrs; assay type: functional; summary of the method: as §3
[17] = tested on: Staphylococcus aureus; experiment: Bactericidal activity against Staphylococcus aureus in in vitro pharmacokinetic/pharmacodynamic model assessed as decrease in biofilm bacterial count at 400 mg every 24 hrs measured after 72 hrs; assay type: functional; summary of the method: as §3
[18] = tested on: Staphylococcus aureus; experiment: Bactericidal activity against Staphylococcus aureus in in vitro pharmacokinetic/pharmacodynamic model assessed as decrease in planktonic cell count at 400 mg every 24 hrs measured after 72 hrs; assay type: functional; summary of the method: as §4
[19] = tested on: Staphylococcus aureus; experiment: Bactericidal activity against Staphylococcus aureus in in vitro pharmacokinetic/pharmacodynamic model assessed as decrease in planktonic cell count at 400 mg every 24 hrs; assay type: functional; summary of the method: as §4
[20] = tested on: Staphylococcus aureus; experiment: fCmax in Staphylococcus aureus in in vitro pharmacokinetic/pharmacodynamic model at 400 mg every 24 hrs; assay type: ADME, organism-based
[21] = AUC (0 to 24 hrs) in Staphylococcus aureus in in vitro pharmacokinetic/pharmacodynamic model at 400 mg every 24 hrs; assay type: ADME, organism-based; set-up: time < 24 hr, dose 400 mg
[22] = tested on: Staphylococcus aureus; experiment: Antimicrobial activity against methicillin-resistant Staphylococcus aureus N315 assessed as inhibition of bacterial biofilm formation by CLSI broth microdilution method; assay type: functional
Summary of the method: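 Biofilm MIC determined using the modified Calgary biofilm device method.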

[23] = AUC (0 to 24 hrs) in Staphylococcus aureus in in vitro pharmacokinetic/pharmacodynamic model at 600 mg every 24 hrs; assay type: ADME, organism-based; set-up: dose 600 mg, time < 24 hr
[24] = tested on: Staphylococcus aureus; experiment: fCmax in Staphylococcus aureus in in vitro pharmacokinetic/pharmacodynamic model at 600 mg every 24 hrs; assay type: ADME, organism-based
[25] = tested on: Staphylococcus aureus; experiment: fCmax in Staphylococcus aureus in in vitro pharmacokinetic/pharmacodynamic model; assay type: ADME, organism-based; summary of the method: as §2
[26] = AUC (0 to 24 hrs) in Staphylococcus aureus in in vitro pharmacokinetic/pharmacodynamic model; assay type: ADME, organism-based; set-up: time < 24 hr; summary of the method: as §2
[27] = Half life in Staphylococcus aureus in in vitro pharmacokinetic/pharmacodynamic model; assay type: ADME, organism-based; summary of the method: as §2

CCCCCCCCCC(=O)N[C@@H](Cc1c[nH]c2ccccc12)C(=O)N[C@H](CC(N)=O)C(=O)N[C@@H](CC(=O)O)C(=O)N[C@@H]1C(=O)NCC(=O)N[C@@H](CCCN)C(=O)N[C@@H](CC(=O)O)C(=O)N[C@H](C)C(=O)N[C@@H](CC(=O)O)C(=O)NCC(=O)N[C@H](CO)C(=O)N[C@@H]([C@H](C)CC(=O)O)C(=O)N[C@@H](CC(=O)c2ccccc2N)C(=O)O[C@@H]1C
Activity [1]: inactive | fCmax [2]: 11.79 µg/mL | Activity [3]: Active | AUC at 24 h [4]: 200000 ng·h/mL | half-life [5]: 8.21 h | log10CFU/ml [6]: 2.83 | MBIC [7]: 2 µg/mL | log10CFU/ml [8]: 2.78 | log10CFU/ml [9]: 2.2 | log10CFU/ml [10]: 2.73 | MIC [11]: 0.125 µg/mL (≈ 0.0771 µM) | MIC [12]: 0.125 µg/mL (≈ 0.0771 µM)

CC[C@H]1OC(=O)[C@H](C)[C@@H](O[C@H]2C[C@@](C)(OC)[C@@H](O)[C@H](C)O2)[C@H](C)[C@@H](O[C@@H]2O[C@H](C)C[C@H](N(C)C)[C@H]2O)[C@](C)(OC)C[C@@H](C)C(=O)[C@H](C)[C@@H](O)[C@]1(C)O [CLARITHROMYCIN]
half-life [13]: 3.91 h | AUC at 24 h [14]: 6530 ng·h/mL | MBIC [7]: >128 µg/mL | fCmax [15]: 1.15 µg/mL | MIC [12]: > 128 µg/mL

COc1c(N2C[C@@H]3CCCN[C@@H]3C2)c(F)cc2c(=O)c(C(=O)O)cn(C3CC3)c12 [MOXIFLOXACIN]
log10CFU/ml [16]: 2.38 | log10CFU/ml [17]: 4.06 | log10CFU/ml [18]: 4.04 | log10CFU/ml [19]: 2.33 | fCmax [20]: 2.52 µg/mL | AUC at 24 h [21]: 44200 ng·h/mL

CO[C@H]1/C=C/O[C@@]2(C)Oc3c(C)c(O)c4c(O)c(c(/C=N/N5CCN(C)CC5)c(O)c4c3C2=O)NC(=O)/C(C)=C\C=C\[C@H](C)[C@H](O)[C@@H](C)[C@@H](O)[C@@H](C)[C@H](OC(C)=O)[C@@H]1C [RIFAMPIN]
MBIC [22]: <0.0625 µg/mL | AUC at 24 h [23]: 19600 ng·h/mL | fCmax [24]: 3.82 µg/mL | MIC [11]: < 0.0625 µg/mL

CN[C@H](CC(C)C)C(=O)N[C@H]1C(=O)N[C@@H](CC(N)=O)C(=O)N[C@H]2C(=O)N[C@H]3C(=O)N[C@H](C(=O)N[C@H](C(=O)O)c4cc(O)cc(O)c4-c4cc3ccc4O)[C@H](O)c3ccc(c(Cl)c3)Oc3cc2cc(c3O[C@@H]2O[C@H](CO)[C@@H](O)[C@H](O)[C@H]2O[C@H]2C[C@](C)(N)[C@H](O)[C@H](C)O2)Oc2ccc(cc2Cl)[C@H]1O [VANCOMYCIN]
MBIC [22]: 2 µg/mL | fCmax [25]: 22.6 µg/mL | AUC(0-t) at 24 h [26]: 193000 ng·h/mL | half-life [27]: 5.91 h | MIC [11]: 0.25 µg/mL (≈ 0.173 µM)

— ChEMBL document CHEMBL1671745 (Antimicrob Agents Chemother, 2010)
